The target of data set [1] is Bromodomain-containing protein 4 (Homo sapiens, UniProt O60885). In words: Inhibition of FAM-labeled ZBA248 binding to recombinant human N-terminal His6-tagged BRD4 bromodomain 2 (333 to 460 residues) expressed in Rosetta2 DE3 cells after 30 mins by Flourescence polarization assay. Format: biochemical.
For data set [2], the system named is Mus musculus. In words: Clearance in SCID mouse at 5 mg/kg, iv by LC/MS method. In kind it is ADME, organism-based. The settings on record: in vivo.
In data set [3] the target is CREB-binding protein (Homo sapiens, UniProt Q92793). In words: Binding affinity to human partial length CREBBP (R1081 to G1197 residues) expressed in bacterial expression system by BROMOscan assay.
The target of data set [4] is Bromodomain adjacent to zinc finger domain protein 2B (Homo sapiens, UniProt Q9UIF8). In words: Binding affinity to human partial length BAZ2B (S2054 to S2168 residues) expressed in bacterial expression system by BROMOscan assay.
Data set [5] addresses Nucleosome-remodeling factor subunit BPTF (Homo sapiens, UniProt Q12830). In words: Binding affinity to human partial length FALZ (S2791 to H2911 residues) expressed in bacterial expression system by BROMOscan assay.
For data set [6], the system named is HCC1143. In words: Cytotoxicity against human HCC1143 cells assessed as cell growth inhibition after 4 days by WST-8 assay. Format: functional, cell-based. The settings on record: HCC1143, 96 h. Summed up:
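Breast cancer cells were seeded at 3,000 cells/well, treated with serially diluted compound in medium and cultured for 4 days. Growth was read by WST-8 (10% v/v final, 1–3 h) at 450 nm. Readings were normalized to DMSO-treated cells, and IC50 was obtained by nonlinear regression.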
(Formazan colour is commonly taken as a measure of viable cells.)

The subject of data set [7] is Mus musculus. In words: Toxicity in SCID mouse implanted with human MV-411 cells assessed as weight loss at 50 mg/kg, po qd measured 2 to 3 times weekly during treatment and weekly post dose. Format: organism-based. The settings on record: in vivo. Summed up: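 At ~100 mm3, mice were randomized to treatment or vehicle control. Tumors were measured by electronic calipers. Animals were checked daily for signs of toxicity and weighed 2–3 times weekly on treatment, then at least weekly afterwards.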

Structures are written as SMILES. Where only a bound is given, the exact number is not on record here.

Bromodomain adjacent to zinc finger domain protein 2B, sequence (Q9UIF8 whole entry, the tested form may be a part): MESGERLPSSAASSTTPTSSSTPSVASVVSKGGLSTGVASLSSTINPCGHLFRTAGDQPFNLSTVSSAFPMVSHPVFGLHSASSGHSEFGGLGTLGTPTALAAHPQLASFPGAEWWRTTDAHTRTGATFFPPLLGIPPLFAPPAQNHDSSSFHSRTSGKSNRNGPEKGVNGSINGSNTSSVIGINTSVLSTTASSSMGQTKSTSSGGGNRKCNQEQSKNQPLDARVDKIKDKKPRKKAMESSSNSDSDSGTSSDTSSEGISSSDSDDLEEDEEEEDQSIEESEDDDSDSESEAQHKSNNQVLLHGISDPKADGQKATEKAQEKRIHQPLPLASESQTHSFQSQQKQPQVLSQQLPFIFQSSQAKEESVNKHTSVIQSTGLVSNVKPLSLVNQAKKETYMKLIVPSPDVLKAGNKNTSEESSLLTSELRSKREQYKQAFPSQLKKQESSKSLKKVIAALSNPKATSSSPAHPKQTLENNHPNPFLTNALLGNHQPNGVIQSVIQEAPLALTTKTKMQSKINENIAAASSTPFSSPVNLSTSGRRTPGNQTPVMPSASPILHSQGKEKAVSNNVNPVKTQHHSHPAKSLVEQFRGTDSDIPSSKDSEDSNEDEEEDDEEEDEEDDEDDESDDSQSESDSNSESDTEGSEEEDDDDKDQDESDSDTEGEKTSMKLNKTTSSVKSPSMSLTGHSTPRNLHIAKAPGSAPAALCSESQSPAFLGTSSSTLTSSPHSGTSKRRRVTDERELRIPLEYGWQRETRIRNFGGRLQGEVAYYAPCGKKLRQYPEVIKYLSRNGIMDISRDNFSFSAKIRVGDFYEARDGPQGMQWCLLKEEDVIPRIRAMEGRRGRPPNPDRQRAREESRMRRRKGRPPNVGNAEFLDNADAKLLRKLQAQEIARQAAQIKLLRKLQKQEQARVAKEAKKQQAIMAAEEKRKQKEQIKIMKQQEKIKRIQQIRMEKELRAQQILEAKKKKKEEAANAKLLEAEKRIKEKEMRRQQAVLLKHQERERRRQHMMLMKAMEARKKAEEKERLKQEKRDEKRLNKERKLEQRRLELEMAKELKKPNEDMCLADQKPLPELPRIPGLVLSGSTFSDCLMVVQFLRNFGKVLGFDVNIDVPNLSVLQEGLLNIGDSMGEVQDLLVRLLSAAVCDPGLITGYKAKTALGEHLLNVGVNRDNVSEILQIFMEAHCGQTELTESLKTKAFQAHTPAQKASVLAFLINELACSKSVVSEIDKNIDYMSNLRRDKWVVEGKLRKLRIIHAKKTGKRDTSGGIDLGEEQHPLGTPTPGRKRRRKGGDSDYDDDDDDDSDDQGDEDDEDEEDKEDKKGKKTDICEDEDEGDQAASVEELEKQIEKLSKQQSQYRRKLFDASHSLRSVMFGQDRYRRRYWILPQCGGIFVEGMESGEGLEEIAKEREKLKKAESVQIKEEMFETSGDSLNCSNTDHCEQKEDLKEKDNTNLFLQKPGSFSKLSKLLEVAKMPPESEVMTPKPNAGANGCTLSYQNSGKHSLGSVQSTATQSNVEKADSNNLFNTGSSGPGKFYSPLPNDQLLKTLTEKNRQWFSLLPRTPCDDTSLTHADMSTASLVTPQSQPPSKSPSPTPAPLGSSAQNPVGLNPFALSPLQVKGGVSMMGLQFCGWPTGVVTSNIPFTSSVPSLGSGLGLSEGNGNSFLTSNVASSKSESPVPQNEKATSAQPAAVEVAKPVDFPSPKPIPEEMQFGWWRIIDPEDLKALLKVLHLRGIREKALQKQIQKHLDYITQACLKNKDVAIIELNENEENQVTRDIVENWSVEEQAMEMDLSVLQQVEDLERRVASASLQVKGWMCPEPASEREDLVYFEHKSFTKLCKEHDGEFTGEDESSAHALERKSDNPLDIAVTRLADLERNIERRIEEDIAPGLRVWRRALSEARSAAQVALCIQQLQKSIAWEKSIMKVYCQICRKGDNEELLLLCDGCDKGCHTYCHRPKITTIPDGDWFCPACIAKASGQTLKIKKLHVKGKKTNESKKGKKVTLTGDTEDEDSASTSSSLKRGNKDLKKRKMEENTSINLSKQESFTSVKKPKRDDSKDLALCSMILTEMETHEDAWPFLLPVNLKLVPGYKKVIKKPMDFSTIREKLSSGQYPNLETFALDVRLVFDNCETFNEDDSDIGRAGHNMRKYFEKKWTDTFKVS
CREB-binding protein, sequence (Q92793 whole entry, the tested form may be a part): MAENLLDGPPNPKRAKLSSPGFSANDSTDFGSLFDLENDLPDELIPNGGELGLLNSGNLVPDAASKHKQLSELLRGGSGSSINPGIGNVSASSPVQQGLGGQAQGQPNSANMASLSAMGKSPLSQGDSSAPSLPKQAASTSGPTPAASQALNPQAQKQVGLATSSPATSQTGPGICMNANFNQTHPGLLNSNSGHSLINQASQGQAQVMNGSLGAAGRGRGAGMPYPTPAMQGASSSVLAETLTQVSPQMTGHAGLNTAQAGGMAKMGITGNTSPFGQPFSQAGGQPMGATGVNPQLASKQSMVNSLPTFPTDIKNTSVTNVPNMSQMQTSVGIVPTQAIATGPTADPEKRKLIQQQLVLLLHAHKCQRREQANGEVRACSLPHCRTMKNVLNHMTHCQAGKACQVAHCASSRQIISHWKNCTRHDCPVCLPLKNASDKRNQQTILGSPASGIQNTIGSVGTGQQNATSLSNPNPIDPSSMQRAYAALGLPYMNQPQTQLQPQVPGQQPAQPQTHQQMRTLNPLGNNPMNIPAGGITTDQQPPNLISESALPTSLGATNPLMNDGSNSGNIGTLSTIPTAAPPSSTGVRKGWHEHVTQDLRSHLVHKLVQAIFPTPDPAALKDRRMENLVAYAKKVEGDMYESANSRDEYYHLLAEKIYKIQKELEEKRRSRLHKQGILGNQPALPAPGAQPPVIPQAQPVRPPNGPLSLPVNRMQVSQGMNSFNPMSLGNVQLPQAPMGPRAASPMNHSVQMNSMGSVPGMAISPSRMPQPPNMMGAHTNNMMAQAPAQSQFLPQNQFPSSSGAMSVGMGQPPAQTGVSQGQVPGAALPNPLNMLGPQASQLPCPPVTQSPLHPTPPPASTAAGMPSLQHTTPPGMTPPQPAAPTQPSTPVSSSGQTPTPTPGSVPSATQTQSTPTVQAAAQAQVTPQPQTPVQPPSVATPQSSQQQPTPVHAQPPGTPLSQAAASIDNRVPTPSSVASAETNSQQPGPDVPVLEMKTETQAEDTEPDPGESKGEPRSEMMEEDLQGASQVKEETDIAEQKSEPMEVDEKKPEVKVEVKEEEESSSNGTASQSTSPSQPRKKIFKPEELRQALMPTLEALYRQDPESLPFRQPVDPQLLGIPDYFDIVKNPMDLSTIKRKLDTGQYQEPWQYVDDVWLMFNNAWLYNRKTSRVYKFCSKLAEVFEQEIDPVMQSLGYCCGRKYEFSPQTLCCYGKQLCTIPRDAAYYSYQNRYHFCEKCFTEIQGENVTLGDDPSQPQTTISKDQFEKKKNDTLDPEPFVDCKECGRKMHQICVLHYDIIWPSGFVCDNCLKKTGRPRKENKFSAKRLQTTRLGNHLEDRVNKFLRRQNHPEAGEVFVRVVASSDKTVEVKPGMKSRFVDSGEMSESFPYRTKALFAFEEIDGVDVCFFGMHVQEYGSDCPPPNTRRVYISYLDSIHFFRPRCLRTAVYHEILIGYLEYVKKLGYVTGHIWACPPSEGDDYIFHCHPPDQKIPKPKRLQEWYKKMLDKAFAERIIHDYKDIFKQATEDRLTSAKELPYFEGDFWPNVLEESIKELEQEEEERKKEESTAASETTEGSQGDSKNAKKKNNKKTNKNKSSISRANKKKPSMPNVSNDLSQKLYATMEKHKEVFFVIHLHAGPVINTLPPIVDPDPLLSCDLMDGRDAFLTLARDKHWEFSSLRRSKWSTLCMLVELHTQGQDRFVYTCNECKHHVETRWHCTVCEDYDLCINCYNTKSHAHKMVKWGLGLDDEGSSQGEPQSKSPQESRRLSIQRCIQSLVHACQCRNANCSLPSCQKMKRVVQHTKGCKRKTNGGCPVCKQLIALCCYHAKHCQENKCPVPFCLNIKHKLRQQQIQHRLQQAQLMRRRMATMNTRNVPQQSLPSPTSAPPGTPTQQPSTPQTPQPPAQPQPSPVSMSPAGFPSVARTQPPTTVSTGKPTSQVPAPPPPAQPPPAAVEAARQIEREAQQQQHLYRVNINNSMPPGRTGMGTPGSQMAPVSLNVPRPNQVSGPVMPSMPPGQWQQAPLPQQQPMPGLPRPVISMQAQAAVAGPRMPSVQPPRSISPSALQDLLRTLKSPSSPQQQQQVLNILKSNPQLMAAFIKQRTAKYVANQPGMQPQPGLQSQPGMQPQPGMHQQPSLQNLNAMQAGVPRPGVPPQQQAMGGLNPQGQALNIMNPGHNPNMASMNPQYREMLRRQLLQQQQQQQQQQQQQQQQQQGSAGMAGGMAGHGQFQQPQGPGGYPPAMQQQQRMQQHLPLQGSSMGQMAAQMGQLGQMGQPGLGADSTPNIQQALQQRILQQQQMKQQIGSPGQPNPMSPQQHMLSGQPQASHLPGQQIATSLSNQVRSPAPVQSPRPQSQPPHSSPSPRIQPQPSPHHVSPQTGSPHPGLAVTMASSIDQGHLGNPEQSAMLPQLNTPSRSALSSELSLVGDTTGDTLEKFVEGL

In the case of `COc1cc2c(cc1-c1c(C)noc1C)[nH]c1nc(C)nc(-c3ccnc4ccccc34)c12`, the IC50 was 7.2 nM in data set [1] and over 2000 nM in data set [6]. Also, the Ki in data set [1] amounted to 1.4 nM. This molecule came in with a CL in data set [2] of 22.7 mL/min/kg. Besides, the dissociation constant (Kd) in data set [3] was 520 nM; in data set [4] it was over 4000 nM; in data set [5], over 4000 nM. For the same molecule, the Activity result in data set [7] is recorded as “Non-Toxic”.

As usually defined, the IC50 is the concentration at which inhibition is half-maximal. The Ki is a dissociation constant, usually derived from enzyme kinetics or from competition with a known ligand. The Kd is the constant that tells how readily two partners part at equilibrium. Lower therefore signals a tighter complex.

These data come from ChEMBL document CHEMBL4184143 (J Med Chem, 2017).
